Experimental data as given in ChEMBL document CHEMBL2203263, “Discovery of a 4-Azetidinyl-1-thiazoyl-cyclohexane CCR2 Antagonist as a Development Candidate” (ACS Med Chem Lett, 2012).
Calls of active or inactive are those of the source. The rule behind the calls is not given here.

How the values were obtained:
[1] = Plasma concentration in Hartley guinea pig up to cumulative dose of 10 mg/kg, iv by LC-MS-MS analysis; format: ADME, organism-based, Cavia porcellus; set-up: dose 10 mg/kg, route intravenous; settings: in vivo
In short: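 Plasma drug level was taken from the anesthetized guinea pig QTc study. Dosing was cumulative i.v. (0.1, 0.3, 1, 3, 10 mg/kg), each dose a 5 min infusion at 20 min intervals, up to 10 mg/kg.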

[2] = target: Voltage-gated inwardly rectifying potassium channel KCNH2 (Homo sapiens, UniProt Q12809); assay: Displacement of [3H]-astemizole from human ERG expressed in HEK293 cells after 1 hr by scintillation counting analysis; format: cell-based
Voltage-gated inwardly rectifying potassium channel KCNH2, sequence (Q12809 whole entry): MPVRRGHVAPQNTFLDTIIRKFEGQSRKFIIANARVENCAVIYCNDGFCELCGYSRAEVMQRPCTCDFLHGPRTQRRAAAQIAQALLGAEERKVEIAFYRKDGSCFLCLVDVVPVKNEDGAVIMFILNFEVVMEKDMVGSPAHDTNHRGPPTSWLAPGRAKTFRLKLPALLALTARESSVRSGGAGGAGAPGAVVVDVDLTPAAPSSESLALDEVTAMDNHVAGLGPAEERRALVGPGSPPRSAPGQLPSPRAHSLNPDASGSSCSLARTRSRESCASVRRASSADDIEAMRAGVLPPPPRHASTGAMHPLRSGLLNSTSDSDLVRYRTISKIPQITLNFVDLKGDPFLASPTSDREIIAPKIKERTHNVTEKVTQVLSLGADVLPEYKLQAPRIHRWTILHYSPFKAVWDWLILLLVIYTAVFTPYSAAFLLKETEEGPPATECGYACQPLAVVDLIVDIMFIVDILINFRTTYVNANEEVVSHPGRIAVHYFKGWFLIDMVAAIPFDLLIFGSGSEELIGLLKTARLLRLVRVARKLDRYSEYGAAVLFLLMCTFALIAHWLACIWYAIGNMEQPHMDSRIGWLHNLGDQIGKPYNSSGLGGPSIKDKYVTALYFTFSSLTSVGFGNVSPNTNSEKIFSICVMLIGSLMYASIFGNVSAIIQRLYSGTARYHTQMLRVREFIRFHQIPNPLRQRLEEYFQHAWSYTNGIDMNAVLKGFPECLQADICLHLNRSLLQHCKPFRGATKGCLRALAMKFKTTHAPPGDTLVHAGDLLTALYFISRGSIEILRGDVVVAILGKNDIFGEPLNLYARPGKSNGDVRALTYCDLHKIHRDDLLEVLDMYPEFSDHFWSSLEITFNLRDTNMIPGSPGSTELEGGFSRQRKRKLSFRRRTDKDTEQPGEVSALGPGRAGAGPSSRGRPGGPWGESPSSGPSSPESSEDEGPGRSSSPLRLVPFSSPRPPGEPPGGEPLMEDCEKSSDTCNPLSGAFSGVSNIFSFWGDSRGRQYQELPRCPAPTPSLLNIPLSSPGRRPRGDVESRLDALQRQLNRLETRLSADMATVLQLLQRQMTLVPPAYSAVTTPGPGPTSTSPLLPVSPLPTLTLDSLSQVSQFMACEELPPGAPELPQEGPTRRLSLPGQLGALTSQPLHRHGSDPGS

[3] = tested on: Cavia porcellus; assay: Cardiotoxicity in anesthetized Hartley guinea pig assessed as prolongation of corrected QT interval up to cumulative dose of 10 mg/kg, iv by electrocardiographic analysis; format: toxicity, organism-based; set-up: dose 10 mg/kg, route intravenous; settings: in vivo
In short: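 Anesthetized guinea pigs received cumulative i.v. doses of 0.1, 0.3, 1, 3 and 10 mg/kg, each as a 5 min infusion at 0, 20, 40, 60 and 80 min. QTc was recorded at each time point as percent change from each animal's baseline. Mean ± SEM, n = 3.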

[4] = target: hERG (KCNH2) (Homo sapiens, UniProt Q12809); assay: Inhibition of human ERG expressed in HEK-293 cells assessed as K+-selective outward current at 3 uM at -80 mV holding potential after 5 mins by voltage patch-clamp method; format: cell-based, HEK293; settings: HEK-293 cells expressing human ERG
hERG (KCNH2), sequence (Q12809 whole entry): as above

[5] = AUC (last) in dog at 6.7 mg/kg, po by LC-MS-MS analysis; format: ADME, organism-based, Canis lupus familiaris; set-up: time 0 - last, dose 6.7 mg/kg, route oral; settings: plasma
In short: (§1)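 Single oral dose of 6.7 mg/kg given to dogs as a suspension/solution in 0.5% methocel vehicle. AUC was taken to the last sampled time point.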

[6] = Oral bioavailability in mouse at 10 mg/kg by LC-MS-MS analysis; format: ADME, organism-based; settings: in vivo
[7] = tested on: Canis familiaris; assay: Toxicity in anesthetized dog assessed as effect on cardiohemodynamic parameters up to 10 mg/kg, iv; format: organism-based, Canis lupus familiaris; set-up: dose 10 mg/kg, route intravenous; settings: in vivo
[8] = target: T1, C-C chemokine receptor type 4 (Homo sapiens) (UniProt P51679); assay: Binding affinity against CCR4 at 25 uM
T1 sequence (whole entry): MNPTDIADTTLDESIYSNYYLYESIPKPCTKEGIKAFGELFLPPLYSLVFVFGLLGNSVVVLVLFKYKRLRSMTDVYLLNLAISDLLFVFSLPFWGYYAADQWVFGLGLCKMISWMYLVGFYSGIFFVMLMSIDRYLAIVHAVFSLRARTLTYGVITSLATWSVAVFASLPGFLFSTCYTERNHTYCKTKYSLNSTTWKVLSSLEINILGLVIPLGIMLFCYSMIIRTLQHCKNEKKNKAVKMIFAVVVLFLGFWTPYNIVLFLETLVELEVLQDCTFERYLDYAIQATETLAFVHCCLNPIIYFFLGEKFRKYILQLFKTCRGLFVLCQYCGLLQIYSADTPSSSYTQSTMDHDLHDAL

[9] = tested on: Mus musculus; assay: Antiasthamatic activity in ovalbumin-sensitized mouse model assessed as inhibition of airway eosinophil infiltration at 10 mg/kg, po bid; format: functional
[10] = target: C-C chemokine receptor type 2 (Mus musculus, UniProt P51683); assay: Binding affinity to mouse CCR2
C-C chemokine receptor type 2, sequence (P51683 whole entry): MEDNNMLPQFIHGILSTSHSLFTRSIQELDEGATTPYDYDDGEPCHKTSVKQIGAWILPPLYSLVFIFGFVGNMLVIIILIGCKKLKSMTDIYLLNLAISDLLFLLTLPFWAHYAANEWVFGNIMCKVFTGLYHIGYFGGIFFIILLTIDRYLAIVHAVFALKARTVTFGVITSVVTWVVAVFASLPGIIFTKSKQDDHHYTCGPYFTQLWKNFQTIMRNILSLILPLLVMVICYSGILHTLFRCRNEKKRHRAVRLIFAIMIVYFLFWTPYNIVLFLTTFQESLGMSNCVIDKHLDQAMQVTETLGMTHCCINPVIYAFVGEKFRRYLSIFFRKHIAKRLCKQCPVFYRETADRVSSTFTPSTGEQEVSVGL

[11] = Cmax in monkey at 7.2 mg/kg, po by LC-MS-MS analysis; format: ADME, organism-based, Macaca mulatta; set-up: dose 7.2 mg/kg, route oral; settings: rhesus monkey, in vivo
[12] = tested on: Canis familiaris; assay: Toxicity in anesthetized dog assessed as effect on functional respiratory parameters up to 10 mg/kg, iv; format: organism-based, Canis lupus familiaris; set-up: dose 10 mg/kg, route intravenous; settings: in vivo
[13] = target: T2, C-C chemokine receptor type 3 (Homo sapiens) (UniProt P51677); assay: Binding affinity against CCR3 at 25 uM
T2 sequence (whole entry): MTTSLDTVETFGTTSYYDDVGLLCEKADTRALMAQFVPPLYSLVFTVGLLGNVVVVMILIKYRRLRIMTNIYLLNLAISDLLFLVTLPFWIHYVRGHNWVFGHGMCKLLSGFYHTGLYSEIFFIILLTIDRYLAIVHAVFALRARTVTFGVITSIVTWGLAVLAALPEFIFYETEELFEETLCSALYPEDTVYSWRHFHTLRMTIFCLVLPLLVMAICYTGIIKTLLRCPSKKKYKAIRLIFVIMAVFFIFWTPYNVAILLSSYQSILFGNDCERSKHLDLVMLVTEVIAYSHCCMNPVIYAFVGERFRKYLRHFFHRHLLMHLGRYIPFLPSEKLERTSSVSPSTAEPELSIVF

[14] = Cmax in mouse at 10 mg/kg, po by LC-MS-MS analysis; format: ADME, organism-based; set-up: dose 10 mg/kg, route oral; settings: in vivo
[15] = target: T3, C-X-C chemokine receptor type 1 (Homo sapiens) (UniProt P25024); assay: Binding affinity against CXCR1 at 25 uM
T3 sequence (whole entry): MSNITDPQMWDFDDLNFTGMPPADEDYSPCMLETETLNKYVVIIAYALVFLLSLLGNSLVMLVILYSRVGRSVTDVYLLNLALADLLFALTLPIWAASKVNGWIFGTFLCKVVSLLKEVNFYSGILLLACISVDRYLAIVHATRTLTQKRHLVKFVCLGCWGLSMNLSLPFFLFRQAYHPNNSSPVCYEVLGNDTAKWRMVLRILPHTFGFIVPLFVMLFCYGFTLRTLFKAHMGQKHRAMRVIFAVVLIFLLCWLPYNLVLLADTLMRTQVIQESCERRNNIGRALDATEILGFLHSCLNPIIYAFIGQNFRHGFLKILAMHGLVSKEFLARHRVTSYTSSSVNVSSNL

[16] = target: T4, C-C chemokine receptor type 1 (Homo sapiens) (UniProt P32246); assay: Binding affinity against CCR1 at 25 uM
T4 sequence (whole entry): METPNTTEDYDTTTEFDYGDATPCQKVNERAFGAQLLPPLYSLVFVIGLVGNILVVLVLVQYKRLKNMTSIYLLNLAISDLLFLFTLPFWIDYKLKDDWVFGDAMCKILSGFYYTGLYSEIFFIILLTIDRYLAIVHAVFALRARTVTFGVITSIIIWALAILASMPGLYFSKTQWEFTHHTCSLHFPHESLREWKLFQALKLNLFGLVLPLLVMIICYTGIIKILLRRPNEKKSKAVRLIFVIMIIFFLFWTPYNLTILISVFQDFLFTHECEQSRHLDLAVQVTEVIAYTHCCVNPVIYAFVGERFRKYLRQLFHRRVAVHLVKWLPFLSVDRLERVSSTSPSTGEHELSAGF

[17] = Oral bioavailability in rat at 10 mg/kg by LC-MS-MS analysis; format: ADME, organism-based; settings: in vivo
[18] = target: T5, C-X-C chemokine receptor type 2 (Homo sapiens) (UniProt P25025); assay: Binding affinity against CXCR2 at 25 uM
T5 sequence (whole entry): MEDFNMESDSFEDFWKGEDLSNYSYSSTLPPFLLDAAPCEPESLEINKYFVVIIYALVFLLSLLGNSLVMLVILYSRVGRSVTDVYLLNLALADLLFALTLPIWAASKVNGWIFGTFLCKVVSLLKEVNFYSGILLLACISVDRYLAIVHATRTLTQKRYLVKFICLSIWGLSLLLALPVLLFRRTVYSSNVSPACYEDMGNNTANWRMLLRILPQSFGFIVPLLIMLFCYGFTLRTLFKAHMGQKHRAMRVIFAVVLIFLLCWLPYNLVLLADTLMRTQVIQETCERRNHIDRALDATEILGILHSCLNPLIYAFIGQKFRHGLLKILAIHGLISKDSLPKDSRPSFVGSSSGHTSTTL

[19] = Oral bioavailability in dog at 6.7 mg/kg by LC-MS-MS analysis; format: ADME, organism-based, Canis lupus familiaris; settings: in vivo; in short: as §1
[20] = AUC (last) in monkey at 7.2 mg/kg, po by LC-MS-MS analysis; format: ADME, organism-based, Macaca mulatta; set-up: time 0 - last, dose 7.2 mg/kg, route oral; settings: rhesus monkey, plasma
[21] = AUC (last) in rat at 10 mg/kg, po by LC-MS-MS analysis; format: ADME, organism-based; set-up: time 0 - last, dose 10 mg/kg, route oral; settings: plasma
[22] = tested on: Canis familiaris; assay: Toxicity in anesthetized dog assessed as effect on electrophysiological parameters up to 10 mg/kg, iv; format: organism-based, Canis lupus familiaris; set-up: dose 10 mg/kg, route intravenous; settings: in vivo
[23] = tested on: Mus musculus; assay: Inhibition of thioglycollate-induced peritonitis in po dosed human CCR2 knock-in/murine CCR2 knockout mouse assessed as inhibition of leukocytes, monocytes/macrophages and T-lymphocytes influx in to peritoneal cavity administered as bid; format: functional
[24] = AUC (last) in mouse at 10 mg/kg, po by LC-MS-MS analysis; format: ADME, organism-based; set-up: time 0 - last, dose 10 mg/kg, route oral; settings: plasma
[25] = tested on: Canis familiaris; assay: Cardiotoxicity in anesthetized dog assessed as effect on ECG morphology up to 10 mg/kg, iv; format: toxicity, organism-based, Canis lupus familiaris; set-up: dose 10 mg/kg, route intravenous; settings: in vivo
[26] = target: C-X-C chemokine receptor type 4 (Homo sapiens) (UniProt P61073); assay: Binding affinity against CXCR4 at 25 uM
C-X-C chemokine receptor type 4 (Homo sapiens), sequence (P61073 whole entry): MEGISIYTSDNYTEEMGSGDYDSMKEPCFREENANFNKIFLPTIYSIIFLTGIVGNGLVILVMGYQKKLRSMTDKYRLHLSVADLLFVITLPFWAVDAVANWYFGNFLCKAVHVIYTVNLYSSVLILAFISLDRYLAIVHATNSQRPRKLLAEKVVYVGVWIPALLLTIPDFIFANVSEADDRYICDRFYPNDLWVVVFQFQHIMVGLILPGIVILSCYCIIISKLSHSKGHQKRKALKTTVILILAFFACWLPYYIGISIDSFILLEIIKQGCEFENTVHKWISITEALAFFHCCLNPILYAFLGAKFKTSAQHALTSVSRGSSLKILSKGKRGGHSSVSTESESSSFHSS

[27] = Cmax in rat at 10 mg/kg, po by LC-MS-MS analysis; format: ADME, organism-based; set-up: dose 10 mg/kg, route oral; settings: in vivo
[28] = target: C-C chemokine receptor type 5 (Homo sapiens) (UniProt P51681); assay: Binding affinity against CCR5 at 25 uM
C-C chemokine receptor type 5 (Homo sapiens), sequence (P51681 whole entry, looked up): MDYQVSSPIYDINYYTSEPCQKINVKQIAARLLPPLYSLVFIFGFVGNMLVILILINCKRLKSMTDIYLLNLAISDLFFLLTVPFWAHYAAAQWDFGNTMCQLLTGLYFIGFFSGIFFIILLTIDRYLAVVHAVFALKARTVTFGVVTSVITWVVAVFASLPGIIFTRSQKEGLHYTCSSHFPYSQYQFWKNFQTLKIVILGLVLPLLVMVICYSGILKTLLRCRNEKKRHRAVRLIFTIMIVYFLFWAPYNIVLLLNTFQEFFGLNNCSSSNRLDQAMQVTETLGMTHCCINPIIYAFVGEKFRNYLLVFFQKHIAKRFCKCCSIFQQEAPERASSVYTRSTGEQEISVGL

[29] = target: T6, CX3C chemokine receptor 1 (Homo sapiens) (UniProt P49238); assay: Binding affinity against CX3CR1 at 25 uM
T6 sequence (whole entry): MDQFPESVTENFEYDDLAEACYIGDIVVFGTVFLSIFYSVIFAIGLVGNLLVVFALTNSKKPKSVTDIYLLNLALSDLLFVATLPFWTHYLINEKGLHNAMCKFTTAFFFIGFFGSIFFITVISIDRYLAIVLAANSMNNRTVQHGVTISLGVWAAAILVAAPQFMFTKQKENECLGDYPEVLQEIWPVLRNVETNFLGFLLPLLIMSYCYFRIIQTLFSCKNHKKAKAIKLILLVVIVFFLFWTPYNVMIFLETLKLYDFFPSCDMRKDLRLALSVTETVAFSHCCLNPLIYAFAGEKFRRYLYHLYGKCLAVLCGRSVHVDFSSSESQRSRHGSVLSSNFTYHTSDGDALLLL

[30] = Oral bioavailability in monkey at 7.2 mg/kg by LC-MS-MS analysis; format: ADME, organism-based, Macaca mulatta; settings: rhesus monkey, in vivo
[31] = Cmax in dog at 6.7 mg/kg, po by LC-MS-MS analysis; format: ADME, organism-based, Canis lupus familiaris; set-up: dose 6.7 mg/kg, route oral; settings: in vivo; in short: as §1

SMILES: CC(C)c1ncc([C@]2(O)CC[C@H](N3CC(NC(=O)CNC(=O)c4cccc(C(F)(F)F)c4)C3)CC2)s1
- concentration [1]: 10 µM
- IC50 [2]: > 50 µM
- Activity [3]: Non-toxic
- inhibition at 5 min, 3 µM [4]: 35%

SMILES: CC(C)Oc1ncc([C@]2(O)CC[C@H](N3CC(NC(=O)CNC(=O)c4cccc(C(F)(F)F)c4)C3)CC2)s1
- concentration [1]: 3 µM
- IC50 [2]: 28 µM
- Activity [3]: Non-toxic
- inhibition at 5 min, 3 µM [4]: 49%

SMILES: CSc1ncc([C@]2(O)CC[C@H](N3CC(NC(=O)CNC(=O)c4cccc(C(F)(F)F)c4)C3)CC2)s1
- IC50 [2]: 6 µM
- inhibition at 5 min, 3 µM [4]: 77%

SMILES: O=C(CNC(=O)c1cccc(C(F)(F)F)c1)NC1CN([C@H]2CC[C@@](O)(c3cncs3)CC2)C1 [JNJ-41443532]
- AUC(0-t) [5]: 5890 ng·h/mL
- bioavailability [6]: 19%
- Activity [7]: Non-toxic
- concentration [1]: 26 µM
- inhibition [8]: inactive
- inhibition in vivo at 10 mg/kg [9]: 89%
- Ki [10]: 9.6 µM
- Cmax [11]: 740 ng/mL
- Activity [12]: Non-toxic
- inhibition [13]: inactive
- Cmax [14]: 74 ng/mL
- inhibition [15]: inactive
- inhibition [16]: inactive
- bioavailability [17]: 15.3%
- inhibition [18]: inactive
- bioavailability [19]: 70.2%
- Activity [3]: Non-toxic
- AUC(0-t) [20]: 3060 ng·h/mL
- AUC(0-t) [21]: 416 ng·h/mL
- Activity [22]: Non-toxic
- ED50 [23]: 3 mg/kg
- inhibition [23]: Dose-dependent effect
- AUC(0-t) [24]: 204 ng·h/mL
- Activity [25]: Non-toxic
- inhibition [26]: inactive
- Cmax [27]: 100 ng/mL
- inhibition [28]: inactive
- inhibition [29]: inactive
- bioavailability [30]: 25.4%
- Cmax [31]: 1620 ng/mL
